This note sets out measurements from ChEMBL document CHEMBL1152486, “Synthesis and antitumor activity of optically active thiourea and their 2-aminobenzothiazole derivatives: a novel class of anticancer agents” (Eur J Med Chem, 2009).

Format in all cases: functional, cell-based
The subject of experiment [1] is MCF7. Nature of the experiment: Cytotoxicity against human MCF7 cells after 24 hrs by MTT assay. Put shortly:
(§1)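 Standard MTT, 24 h exposure. Cells plated at 10^4/well and allowed 24 h to attach, then exposed to 1–100 μM compound (dissolved in 0.1% DMSO, diluted in medium; vehicle controls 0.1% DMSO). MTT 1 mg/ml for 4 h at 37 °C, formazan dissolved in DMSO, absorbance read at 540 nm. IC50 taken as concentration giving 50% growth inhibition; triplicate.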

The nature of experiment [2]: Cytotoxicity against mouse EAC after 24 hrs by MTT assay. The note with it: Ehrlich. Put shortly: as §1
In another experiment the test system is HeLa. In words: Cytotoxicity against human HeLa cells after 24 hrs by MTT assay. Put shortly:
as §1

Experiment [3] has as its system MCF7. In words: Cytotoxicity against human MCF7 cells after 48 hrs by MTT assay. The note with it: MCF7, 48 h. Put shortly:
(§2)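 MCF-7 time-course MTT. Cells seeded at 5 × 10^3/well and exposed to 1–50 μM compound. Percentage cytotoxicity and IC50 determined at 24, 48 and 72 h of drug incubation. MTT read-out at 540 nm after formazan solubilization in DMSO.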

Experiment [4] relates to MCF7. Nature of the experiment: Cytotoxicity against human MCF7 cells by MTT assay. The method, boiled down: as §2
The test system of experiment [5] is MCF7. In words: Cytotoxicity against human MCF7 cells after 72 hrs by MTT assay. The note with it: MCF7, 72 h. Put shortly:
as §2

For experiment [6], the system named is MCF7. Nature of the experiment: DNA damaging activity in human MCF7 cells assessed as increase in tail moment after 24 hrs by alkaline comet assay. The method, boiled down:
(§3)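 Alkaline comet assay in MCF-7 after 24 h exposure to 5–50 μM. About 20,000 cells embedded in 0.75% low-melt agarose over a 1.5% agarose layer. Alkaline unwinding 1 h, then electrophoresis at pH 13 for 20 min, 16 V. Ethidium bromide staining; ~50 cells scored per slide, two slides per concentration; means ± SEM.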

Experiment [7] concerns MCF7. In words: DNA damaging activity in human MCF7 cells assessed as elongated tail length after 24 hrs by alkaline comet assay. The method, boiled down:
as §3

Experiment [8] deals with MCF7. In words: DNA damaging activity in human MCF7 cells assessed as olive tail moment after 24 hrs by alkaline comet assay. Put shortly:
as §3

The test system of experiment [9] is MCF7. In words: DNA damaging activity in human MCF7 cells assessed as tail DNA content after 24 hrs by alkaline comet assay. Put shortly:
as §3

For the compound `C[C@@H](NC(=S)Nc1ccc(F)c(Cl)c1)c1ccc(F)cc1`, the results for the IC50 result (with MCF7 [1]; in experiment [2]; in the experiment with HeLa) were “Dose-dependent effect”, 29.9 µM and 71.4 µM, respectively.

For the compound `C[C@@H](Nc1nc2cc(Cl)c(F)cc2s1)c1ccc(Cl)cc1`, the IC50 result in the experiment with MCF7 [1] was “Dose-dependent effect”; in experiment [2], 25.5 µM; with HeLa, 69.7 µM.

Consider `CCCCCC[C@@H](C)Nc1nc2cc(Cl)c(F)cc2s1`, for which the IC50 entry was “Dose-dependent effect” in the experiment on MCF7 [1]; 24.8 µM with MCF7 [3]; 24.6 µM in experiment [2]; 48 µM in the experiment on HeLa; “tde” in the experiment with MCF7 [4] (TDE = time-dependent effect); 15 µM with MCF7 [5].

Turning to `CC(Nc1nc2cc(Cl)c(F)cc2s1)c1ccc(F)cc1` (single isomer, unassigned), the IC50 entry with MCF7 [1] was “Dose-dependent effect”; in experiment [2], 35.4 µM; in the experiment with HeLa, 61.9 µM.

Regarding `Fc1ccc(NC(=S)NC2CCCCC2OCc2ccccc2)cc1Cl` (stereo not drawn), the IC50 result in the experiment on MCF7 [1] is “Dose-dependent effect”; in the experiment with MCF7 [3], 12.8 µM; in experiment [2] it was 10.6 µM; in the experiment on HeLa, 33.8 µM; in the experiment with MCF7 [4] (TDE = time-dependent effect), “tde”; with MCF7 [5], 8.61 µM.

As for `C[C@@H](NC(=S)Nc1ccc(F)c(Cl)c1)c1ccccc1`, the IC50 result in the experiment on MCF7 [1] is “Dose-dependent effect”; in experiment [2], 23.6 µM; in the experiment with HeLa, 66.2 µM.

With `C[C@@H](NC(=S)Nc1ccc(F)c(Cl)c1)c1ccc(Cl)cc1`, the half-maximal inhibitory concentration (IC50) result is “Dose-dependent effect” in the experiment with MCF7 [1]; 16.3 µM with MCF7 [3]; 17.3 µM in experiment [2]; 43 µM with HeLa; “tde” in the experiment with MCF7 [4]; 11.4 µM in the experiment on MCF7 [5]. The Activity entry with MCF7 [6], in the experiment with MCF7 [7], with MCF7 [8] and in the experiment on MCF7 [9] was “Dose-dependent effect” throughout.

Turning to `Fc1cc2sc(N[C@@H]3CCCC[C@@H]3OCc3ccccc3)nc2cc1Cl`, the 50% inhibitory concentration (IC50) entry with MCF7 [1] was “Dose-dependent effect”; in [2], 20.6 µM; with HeLa, 60.8 µM.

In the case of `CC[C@@H](NC(=S)Nc1ccc(F)c(Cl)c1)c1ccccc1`, the IC50 result in the experiment on MCF7 [1] was “Dose-dependent effect”; in experiment [2], 80.2 µM.

For the compound `CCCCCC[C@@H](C)NC(=S)Nc1ccc(F)c(Cl)c1`, the half-inhibitory concentration (IC50) result with MCF7 [1] was “Dose-dependent effect”; in experiment [2], 25.5 µM; in the experiment with HeLa, 49.1 µM.

Take `CC(Nc1nc2cc(Cl)c(F)cc2s1)C1CCCCC1` (single isomer, unassigned): the figures for the IC50 entry (in the experiment with MCF7 [1]; in [2]; in the experiment on HeLa) were “Dose-dependent effect”, 29.8 µM and 72.5 µM, respectively.

`COc1ccc(C(C)Nc2nc3cc(Cl)c(F)cc3s2)cc1` (single isomer, unassigned): the concentration for half-maximal inhibition (IC50) result was “Dose-dependent effect” in the experiment on MCF7 [1] and 75.4 µM in experiment [2].

As to `CCC(Nc1nc2cc(Cl)c(F)cc2s1)c1ccccc1` (single isomer, unassigned), the half-maximal inhibitory concentration (IC50) result is “Dose-dependent effect” with MCF7 [1], 32.2 µM in [2] and 53.3 µM with HeLa.

On to `CC(Nc1nc2cc(Cl)c(F)cc2s1)c1ccccc1` (single isomer, unassigned), for which the IC50 result in the experiment with MCF7 [1] is “Dose-dependent effect”; in experiment [2] it was 36.6 µM; in the experiment on HeLa it was 58.9 µM.

As for `COc1cccc2c1C(=O)c1c(O)c3c(c(O)c1C2=O)C[C@@](O)(C(=O)CO)C[C@@H]3O[C@H]1C[C@H](N)[C@H](O)[C@H](C)O1` [DOXORUBICIN], the values for the IC50 entry (in the experiment on MCF7 [1]; in experiment [2]) were “Dose-dependent effect” and 4.18 µM, respectively.

For `COc1ccc([C@@H](C)NC(=S)Nc2ccc(F)c(Cl)c2)cc1`, the IC50 result with MCF7 [1] is “Dose-dependent effect”; in [2] it was 45.6 µM; with HeLa it was 77.5 µM.
